aDG glyco act = activators of alpha-DG glycosylation, primary screen, uHTS, Pro5-aDG cells, AlphaScreen | alpha-DG glycosylation AlphaScreen (IIH6); 0% Pro5, 100% B10-LARGE cell signal | activation, % at 10 µM | actives 0.22% (n = 360,000) | AID 624168, 2012;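 active = activation of at least 8% versus controls, or a plate z-score of at least 8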;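 also: Pro5 are CHO cells carrying HIG-tagged alpha-DG that lacks glycosylation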
UPR CHOP act = activators of apoptotic CHOP UPR arm, primary screen, cell-based, CHO-CHOP luciferase reporter, luminescence, uHTS. UPR activation; percent of tunicamycin response over DMSO baseline. activation, % at 10 µM. actives 0.34% (n = 330,000). AID 449763, 2010;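 active = at 10 µM dose, activation of 40% or more, normalized to positive control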
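Assay system: CHO-CHOP cells, stable luciferase reporter of PERK-eIF2a-CHOP signalling / Buffer or medium: F12 plus 10% serum / Compound dosing: one dose, 10 µM in 0.5% DMSO / Times: 6 h compound treatment, 37 °C / Technique: luciferase luminescence / Read-out: % reporter activation, DMSO baseline versus tunicamycin full activation / Benchmarks: tunicamycin and DMSO controls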
MPTP block = mitochondrial permeability transition pore inhibitors, primary screen, biochemical, isolated mouse mitochondria, absorbance; actives 1.4% (n = 360,000); Ca2+ swelling absorbance, 30 min; inhibition, % at 10 µM;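 active = inhibition of 50% or more, scaled per plate between neutral and stimulator controls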
GRIN3A LBD mod = binders of NR3A ligand-binding domain, primary screen, biophysical, differential scanning fluorimetry, uHTS. Glutamate receptor ionotropic, NMDA 3A (GRIN3A) ligand-binding domain. AID 1259313, 2017. actives 2.5% (n = 340,000). NR3A LBD differential scanning fluorimetry, Tm shift; 0% = protein alone, 100% = glycine-bound protein. Tm shift relative to glycine control, % at 25 µM;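 active = melting temperature shift of at least 10% of the positive control shift, at one fixed dose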
XBP1 UPR activ = activators of adaptive XBP1 UPR arm, primary screen, cell-based, CHO-XBP1 luciferase reporter, luminescence, uHTS | IRE1-XBP1 UPR activation; percent of tunicamycin response, DMSO as zero | activation, % at 20 µM | actives 0.33% (n = 330,000);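 active = versus positive control, 20 µM dose yields 30% or more activation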
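Material: CHO cell line with stable XBP1 luciferase reporter; buffer or medium: F12 medium containing 10% fetal bovine serum; compound: single point, 20 µM final compound, 1% DMSO; incubation: 6 h treatment, 37 °C; measured by: glow luminescence from Steady-Glo reagent; evaluation: activation, % of tunicamycin; control set: tunicamycin high, DMSO low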
CHOP inh = inhibitors of CHOP promoter induction, primary screen, cell-based, unfolded protein response, luciferase reporter. CHO-K1 CHOP-promoter luciferase, tunicamycin-induced, 15-18 h. inhibition, % at 10 µM. AID 2732, 2010. actives 3.8% (n = 220,000);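 active = compounds that reduced the stress-induced luciferase reporter signal by more than about 70% of percent inhibition, limit read from the data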
Each line names hits and unclear results; the compound was inactive in the other large screens. Shown are actives, neighbours in structure and some others; about 5.6% of the full set was active somewhere.

Cc1cc(NS(=O)(=O)c2ccc(NC(=O)c3cnc(Cl)c(Cl)c3)cc2)nc(C)n1	none (no result: CHOP inh)
COc1ccc(-c2cc(C(=O)NCc3cccc(C(F)(F)F)c3)[nH]n2)c(C)c1	none (no result: UPR CHOP act, GRIN3A LBD mod, XBP1 UPR activ, CHOP inh)
CCOC(=O)c1cc2sccc2n1CC(=O)O	none
Cc1ccc(NC(=O)Cc2ccccc2Cl)cc1S(=O)(=O)N(C)C	none
CC(C)Sc1nc2c(cnn2-c2ccc(F)cc2)c(=O)[nH]1	none
COC(=O)c1oc2ccccc2c1NC(=O)CN1CCCC1	CHOP inh 72
CNc1cc(CSc2ccc(Cl)cc2)nc(C)n1	none
CCCCCCC(=O)Nc1ccc(Cl)cn1	none
CCc1c(C(=O)N/N=C/c2cccs2)nnn1-c1nonc1N	GRIN3A LBD mod 22 (no result: CHOP inh)
Oc1ccc2c(c1)oc1cc(O)ccc12	GRIN3A LBD mod 18
CCS(=O)(=O)N1CCC(N2CCC(C)CC2)CC1	none
Cc1ccc(C(=O)N/N=C2\SCC(=O)N2c2cc(C)ccc2C)cc1	CHOP inh 75.3
Cc1ccc(Cl)cc1N1CCN(C(=O)c2noc(C(C)C)c2[N+](=O)[O-])CC1	none (no result: CHOP inh)
O=c1oc(C2(O)CCCCC2)cc2ccccc12	none (no result: CHOP inh)
CCCCSc1nnc(CSc2nc3nc(C)cc(C)n3n2)o1	GRIN3A LBD mod 12
CCN(Cc1ccccc1)c1ccc(/C=N/NS(=O)(=O)c2ccc(C)c([N+](=O)[O-])c2)cc1	GRIN3A LBD mod 17.5
O=C(NN/C(=N/S(=O)(=O)c1ccc(Cl)cc1)c1ccccc1)c1ccc(O)cc1	GRIN3A LBD mod 37
COc1ccc(Cl)cc1-c1cc(C(=O)NCc2cc(C(F)(F)F)cc(C(F)(F)F)c2)[nH]n1	none (no result: UPR CHOP act, GRIN3A LBD mod, XBP1 UPR activ, CHOP inh)
O=C(Cc1cccs1)Nc1ccc(-c2nnc(-c3ccccc3)o2)cc1	GRIN3A LBD mod 28 (no result: CHOP inh)
CCC1(c2ccc(F)cc2)NC(=O)N(CC(=O)NC2CCCC(C)C2C)C1=O (centres undefined)	none (no result: CHOP inh)
CC(C(=O)N1CCCC1)N(C)CC(=O)Nc1cccc(F)c1 (centres undefined)	none (no result: CHOP inh)
C=C(C)COc1ccc(-c2[nH]ncc2-c2ccc(OC)cc2)c(O)c1	none
CN1OC[C@@H]2CN[C@H](c3cccc(-c4ccc(C#N)cc4)c3)C[C@@H]21	none (no result: UPR CHOP act, XBP1 UPR activ, CHOP inh)
COc1ccccc1-n1cnc2c(c1=O)c1nc3ccccc3nc1n2-c1ccc(C)c(C)c1	CHOP inh 84 (no result: UPR CHOP act, XBP1 UPR activ)
CC(C)C(NC(=O)c1c(F)cccc1F)C(=O)NCCc1ccc(S(N)(=O)=O)cc1 (centres undefined)	none (no result: CHOP inh)
Cc1ccc(C)c(C(=O)CCC(=O)Nc2ccc(F)cc2)c1	none (no result: CHOP inh)
COc1ccc(CNC(=S)Nc2ccccc2)cc1Cl	none (no result: CHOP inh)
COc1ccc(S(=O)(=O)N2CCCCCC2)cc1C(=O)Nc1cccc(C)n1	GRIN3A LBD mod 23 (no result: CHOP inh)
CC(C)(C)Cc1c(-c2ccc(F)cc2)nc2ccc(Br)cn12	none (no result: UPR CHOP act, GRIN3A LBD mod, XBP1 UPR activ, CHOP inh)
Cc1ccc2nc(NC(=O)COC(=O)c3cccnc3)sc2c1	none (no result: CHOP inh)
FC(F)(F)c1nc(Oc2ccccc2)c2ccccc2n1	CHOP inh 83.1
CC1/C(=C\c2ccc(Cl)cc2)C(=O)C2CC1C2(C)C (centres undefined)	CHOP inh 76
CCOC(=O)c1c(N)sc(C(O)(C(F)(F)F)C(F)(F)F)c1-c1ccc(F)cc1	CHOP inh 78
CCN(CC)S(=O)(=O)c1ccc(/C=C/C(=O)OCC(=O)NCc2ccco2)cc1	none (no result: CHOP inh)
O=C(NCCC1=CCCCC1)c1cccc2c1C(=O)N(C1CCCCC1)C2	CHOP inh 85
Cc1ccc(C(C2=C(O)CC(C)(C)CC2=O)C2C(=O)CC(C)(C)CC2=O)s1 (centres undefined)	none
CC(NC(=O)CNC(=O)c1ccccc1Br)c1cccs1 (centres undefined)	none (no result: CHOP inh)
COc1ccc(OCc2cccc(C(=O)Nc3ccc(CN4CCCCC4)cc3)c2)cc1	none
COC(=O)N1C(=O)[C@](Cc2ccccc2)(c2ccccc2)N1C(=O)OC	GRIN3A LBD mod 13 (no result: CHOP inh)
CCOc1cc(/C=N/O)cc(Br)c1OCc1ccc(Cl)cc1	GRIN3A LBD mod 12.8
COC(=O)[C@@]1(C)[C@H]2C(=O)N(Cc3ccccc3)C(=O)[C@H]2[C@H]2CN=C(SCc3ccc(Cl)cc3)N21	none (no result: CHOP inh)
CCCCN1C(=O)/C(=C/C=C2\Oc3ccccc3N2CC)SC1=S	none (no result: UPR CHOP act, XBP1 UPR activ)
Cc1nnc(SCC(=O)N2c3ccccc3CC2C)[nH]c1=O (centres undefined)	none
CSc1ncc(Cl)c(C(=O)Nc2ccc(S(=O)(=O)Nc3nccc(C)n3)cc2)n1	GRIN3A LBD mod 13 (no result: CHOP inh)
COC(=O)c1c(C(=O)OC)c2cccc3cc(-c4ccccc4)c4ccc1c4n32	CHOP inh 83
COc1cc(OC)cc(-c2sc3ccc(OC)cc3c2-c2ccc(OCCN3CCOCC3)cc2)c1	GRIN3A LBD mod 11.4 (no result: CHOP inh)
O=C(CSc1nnnn1-c1ccc(C(=O)O)cc1)NC1CC1	none (no result: CHOP inh)
CC(Oc1ccc(Cl)cc1Cl)c1ccn[nH]1 (centres undefined)	none
COc1ccc(NC(=O)CSc2c3c(nc4cc(Cl)ccc24)CCCC3)cc1OC	GRIN3A LBD mod 14
CC(C)C(NC(=O)COc1ccc2ccccc2c1)C(=O)N/N=C/C=C/c1ccccc1 (centres undefined)	CHOP inh 86
CC1(c2nnnn2C2CCCCC2)CCC(=O)N1Cc1ccc2c(c1)OCO2 (centres undefined)	none (no result: UPR CHOP act, GRIN3A LBD mod, XBP1 UPR activ, CHOP inh)
CCN(C(=O)CSc1nnc(C)n1-c1ccccc1)C1CCS(=O)(=O)C1 (centres undefined)	none
COc1ccc(C(=O)Nc2ccccc2C(=O)N/N=C/c2ccco2)cc1	none
Cn1c(=O)c2c(ncn2CC(=O)Nc2nc(-c3ccccc3Cl)cs2)n(C)c1=O	none
CC(C)OC(=O)c1cc2c(ccn2C)n1CC(=O)N1CCC(Cc2ccccc2)CC1	CHOP inh 70
COCCCNC(=O)c1ccc(-n2nc(C(F)(F)F)cc2-c2cccs2)cc1	none
COC(=O)c1cc2nc(-c3ccc(OC)cc3)cc(C(F)(F)F)n2n1	CHOP inh 70.1
COc1cc2cc3c(N)c(C(=O)Nc4sc(C)c(C)c4C#N)sc3nc2cc1OC	GRIN3A LBD mod 19, CHOP inh 81
O=C(NCc1ccccn1)c1cc(-c2ccccc2)nc2ccccc12	none
O=C(COC(=O)c1ccc(F)c(S(=O)(=O)N2CCOCC2)c1)Nc1ccc2[nH]c(=O)[nH]c2c1	none (no result: CHOP inh)
Cc1ccc(-n2nc3ccc(NC(=S)NC(=O)/C=C/c4ccco4)cc3n2)cc1	none
O=S(=O)(c1ccccc1)N(c1ccccc1)S(=O)(=O)c1ccccc1	GRIN3A LBD mod 11 (no result: UPR CHOP act, XBP1 UPR activ, CHOP inh)
CC(=O)Nc1c(S(=O)(=O)c2ccccc2)c2nc3ccccc3nc2n1Cc1ccccc1	none

High-throughput results deposited in PubChem by several laboratories.
